ChEMBL document CHEMBL1146590, “Cytotoxic sesquiterpene lactones from the root of Saussurea lappa” (2003)
Values after ≈ are worked out from the molar mass of the structure shown. Active and inactive are the calls of the source. No cut-off for these calls is given here.

Experiments:
HeLa = assay: Cytotoxicity against human HeLa cells after 48 hrs by MTT assay; type: functional; settings: read-out: CD50 (the source's name)
OVCAR-3 [1] = assay: Cytotoxicity against human OVCAR-3 cells after 48 hrs by MTT assay; type: functional; settings: for CC50: OVCAR-3, 48 h, read-out: CD50 (the source's name)
Procedure, shortened: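 OVCAR-3 cells were exposed to a range of concentrations for 48 h, and viability was read by MTT colorimetric assay. CD50 was determined by the MTT method. Data are reported as mean ± SD (n = 4).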

HepG2 = assay: Cytotoxicity against human HepG2 cells after 48 hrs by MTT assay; type: functional; settings: for CC50: HepG2, 48 h, read-out: CD50 (the source's name)
Enterococcus = assay: Antibacterial activity against vancomycin-resistant Enterococcus CKU-17; type: functional
Enterococcus faecalis = assay: Antibacterial activity against Enterococcus faecalis; type: functional
Staphylococcus aureus [2] = assay: Antibacterial activity against Staphylococcus aureus; type: functional
Escherichia coli = assay: Antibacterial activity against Escherichia coli; type: functional
Staphylococcus aureus [3] = assay: Antibacterial activity against methicillin-resistant Staphylococcus aureus; type: functional
OVCAR-3 (Homo sapiens) = assay: Cytotoxicity against human OVCAR-3 cells after 48 hrs by MTT assay
OVCAR-3 [4] = assay: Cytotoxicity against human OVCAR-3 cells assessed as half cell death at 4 times CD50 up to 2 hrs by MTT assay; type: functional, cell-based
Procedure, shortened: (§1)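 OVCAR-3 cells were seeded at 5 × 10^3 per well and grown 24 h. […] Compound was washed out, fresh medium was added, and cells were incubated a further 48 h at 37 °C. Viable cells were read by MTT at OD 570 nm as % of control, mean ± SD (n = 4).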

OVCAR-3 [5] = assay: Cytotoxicity against human OVCAR-3 cells assessed as half cell death at 2 times CD50 after 6 hrs by MTT assay; type: functional, cell-based; procedure, shortened: as §1
OVCAR-3 [6] = assay: Cytotoxicity against human OVCAR-3 cells assessed as half cell death at CD50 after 24 hrs by MTT assay; type: functional, cell-based; procedure, shortened: as §1

Compound | CC50 (HeLa) [µg/mL] | CC50 (OVCAR-3 [1]) [µg/mL] | CC50 (HepG2) [µg/mL] | MIC (Enterococcus) [µg/mL] | MIC (Enterococcus faecalis) [µg/mL] | MIC (Staphylococcus aureus [2]) [µg/mL] | MIC (Escherichia coli) [µg/mL] | Activity (OVCAR-3 [1]) | Activity (HepG2) | MIC (Staphylococcus aureus [3]) [µg/mL] | Activity (OVCAR-3 (Homo sapiens)) | Activity (OVCAR-3 [4]) | Activity (OVCAR-3 [5]) | Activity (OVCAR-3 [6])
C=C1CC[C@@H](O)[C@]2(C)CC[C@@H]3[C@H](OC(=O)[C@H]3C)[C@@H]12 | > 100 | 95 (≈ 379 µM) | > 100 | – | – | – | – | – | – | – | – | – | – | –
C=C1CC[C@@H](O)[C@]2(C)CC[C@@H](C(=C)C(=O)OCC)[C@H](O)[C@@H]12 | 75 (≈ 255 µM) | 75 (≈ 255 µM) | 50 (≈ 170 µM) | – | – | – | – | – | – | – | – | – | – | –
C=C1[C@@H]2[C@H]3OC(=O)[C@@H](C)[C@@H]3CCC(=C)[C@@H]2C[C@H]1O | 65 (≈ 262 µM) | 65 (≈ 262 µM) | 75 (≈ 302 µM) | – | – | – | – | – | – | – | – | – | – | –
C=C1C(=O)O[C@@H]2[C@@H]3[C@](C)(CCC[C@@]3(C)O)CC[C@@H]12 [ARBUSCULIN A] | 7.5 (≈ 30 µM) | 7.5 (≈ 30 µM) | 10 (≈ 39.9 µM) | – | – | – | – | – | – | – | – | – | – | –
O=C(N[C@H](CO)[C@H](O)c1ccc([N+](=O)[O-])cc1)C(Cl)Cl [CHLORAMPHENICOL] | – | – | – | 6.25 (≈ 19.3 µM) | 6.25 (≈ 19.3 µM) | – | – | – | – | – | – | – | – | –
C[C@@H]1C(=O)O[C@H]2[C@H]1CC[C@@]1(C)[C@H](O)CC[C@@](C)(O)[C@H]21 [COLARTIN] | 100 (≈ 373 µM) | 100 (≈ 373 µM) | > 100 | > 800 | > 800 | > 800 | > 800 | – | – | – | – | – | – | –
C=C1C(=O)O[C@@H]2/C=C(\C)CC/C=C(\C)CC[C@@H]12 [COSTUNOLIDE] | 2 (≈ 8.61 µM) | 2 (≈ 8.61 µM) | 1.6 (≈ 6.89 µM) | 400 (≈ 1720 µM) | 400 (≈ 1720 µM) | 100 (≈ 430 µM) | > 800 | Dose-dependent effect | Dose-dependent effect | 200 (≈ 861 µM) | Dose-dependent effect | – | – | –
C=C1CC[C@H]2C(=C)CC[C@H]3C(=C)C(=O)O[C@@H]3[C@@H]12 [DEHYDROCOSTUSLACTONE] | 3.5 (≈ 15.2 µM) | 2.5 (≈ 10.9 µM) | 3.5 (≈ 15.2 µM) | > 800 | > 800 | 400 (≈ 1740 µM) | > 800 | Dose-dependent effect | Dose-dependent effect | 800 (≈ 3470 µM) | Dose-dependent effect | – | – | –
C=C(CO)[C@@H]1CC[C@@]2(C)CCC[C@@](C)(O)[C@@H]2C1 [ILICIC ALCOHOL] | > 100 | > 100 | > 100 | – | – | – | – | – | – | – | – | – | – | –
C=C1[C@@H]2[C@H]3OC(=O)C(=C)[C@@H]3CCC(=C)[C@@H]2C[C@H]1O [ISOZALUZANIN C] | 13.5 (≈ 54.8 µM) | 7.5 (≈ 30.4 µM) | 15 (≈ 60.9 µM) | – | – | – | – | – | – | – | – | – | – | –
C=C1CC[C@H]2C(=C)CC[C@@H]3[C@H](OC(=O)[C@@]3(O)C[C@]3(C)CCC(=O)[C@]4(C)CC[C@H]5C(=C)C(=O)O[C@@H]5[C@@H]34)[C@@H]12 [LAPPADILACTONE] | 1.8 (≈ 3.64 µM) | 2.5 (≈ 5.05 µM) | 2.4 (≈ 4.85 µM) | – | – | – | – | Dose-dependent effect | Dose-dependent effect | – | Dose-dependent effect | Active | Active | Active
C=C1CC[C@H]2C(=C)CC[C@@H]3[C@H](OC(=O)[C@@]3(O)CC(C)=O)[C@@H]12 [LAPPALONE] | > 100 | > 100 | > 100 | – | – | – | – | – | – | – | – | – | – | –
C=C1CC[C@@H](O)[C@]2(C)CC[C@H]3C(=C)C(=O)O[C@@H]3[C@@H]12 [REYNOSIN] | 7.5 (≈ 30.2 µM) | 7.5 (≈ 30.2 µM) | 11 (≈ 44.3 µM) | > 800 | > 800 | 800 (≈ 3220 µM) | > 800 | – | – | > 800 | – | – | – | –
C=C1C(=O)O[C@@H]2[C@H]3C(C)=CC[C@@H](O)[C@]3(C)CC[C@@H]12 [SANTAMARIN] | 10 (≈ 40.3 µM) | 10 (≈ 40.3 µM) | 7.5 (≈ 30.2 µM) | > 800 | > 800 | 800 (≈ 3220 µM) | > 800 | – | – | 800 (≈ 3220 µM) | – | – | – | –
CN[C@H](CC(C)C)C(=O)N[C@H]1C(=O)N[C@@H](CC(N)=O)C(=O)N[C@H]2C(=O)N[C@H]3C(=O)N[C@H](C(=O)N[C@H](C(=O)O)c4cc(O)cc(O)c4-c4cc3ccc4O)[C@H](O)c3ccc(c(Cl)c3)Oc3cc2cc(c3O[C@@H]2O[C@H](CO)[C@@H](O)[C@H](O)[C@H]2O[C@H]2C[C@](C)(N)[C@H](O)[C@H](C)O2)Oc2ccc(cc2Cl)[C@H]1O [VANCOMYCIN] | – | – | – | > 100 | 3.13 (≈ 2.16 µM) | 1.56 (≈ 1.08 µM) | – | – | – | 1.56 (≈ 1.08 µM) | – | – | – | –
C=C1[C@@H]2[C@H]3OC(=O)C(=C)[C@@H]3CCC(=C)[C@@H]2C[C@@H]1O [ZALUZANIN C] | 22 (≈ 89.3 µM) | 15 (≈ 60.9 µM) | 34 (≈ 138 µM) | – | – | – | – | – | – | – | – | – | – | –
GENTAMICIN | – | – | – | – | – | 0.78 | 3.13 | – | – | > 100 | – | – | – | –
